Reference: ChEMBL document CHEMBL4619820, “Development of Novel AKR1C3 Inhibitors as New Potential Treatment for Castration-Resistant Prostate Cancer” (J Med Chem, 2020)
Active and inactive are the calls of the source. No cut-off for these calls is given here.

Legend:
PC-3 [1] = assay: Inhibition of cell proliferation of human PC3 cells at 10 to 20 uM incubated for 72 hrs by alamar blue assay; type: functional, cell-based
How it was run: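 PC3 cells (AKR1C3-positive, AR-negative) grown 72 h with or without inhibitor; growth curves of viable cell number compared with inhibitor-free cells.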

[2] = molecular target: T1, Aldo-keto reductase family 1 member C3 (Homo sapiens) (UniProt P42330); assay: Inhibition of AKR1C3 in human 22Rv1 cells assessed as as reduction in AR mRNA expression at 10 to 20 uM pre-incubated for 2 hrs before pregnenolone stimulation for 24 hrs by RT-qPCR analysis; type: cell-based; conditions: CWR22R
T1 sequence (whole entry): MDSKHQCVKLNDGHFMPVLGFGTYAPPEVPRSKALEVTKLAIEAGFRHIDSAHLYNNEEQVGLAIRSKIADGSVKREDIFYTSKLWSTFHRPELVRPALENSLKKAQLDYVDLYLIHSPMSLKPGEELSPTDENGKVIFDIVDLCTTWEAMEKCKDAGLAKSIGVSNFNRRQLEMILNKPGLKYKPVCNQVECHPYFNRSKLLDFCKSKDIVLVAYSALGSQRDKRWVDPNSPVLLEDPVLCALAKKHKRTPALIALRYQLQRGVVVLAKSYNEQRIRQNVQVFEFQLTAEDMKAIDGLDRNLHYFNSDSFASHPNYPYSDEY
How it was run: (§1)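 22Rv1 cells pretreated 2 h with test agents, then stimulated 24 h with 20 nM pregnenolone; AR, TMPRSS2 and PSA mRNA measured by RT-qPCR, given as ratio to pregnenolone-free control.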

[3] = molecular target: T1, Aldo-keto reductase family 1 member C3 (Homo sapiens); assay: Inhibition of AKR1C3 in human 22Rv1 cells assessed as as reduction in AR nuclear translocation at 10 to 20 uM pre-incubated for 2 hrs in absence of finasteride by Western blot analysis; type: cell-based; conditions: CWR22R
CWR22R [4] = assay: Induction of apoptosis in human 22Rv1 cells assessed as increase in cleaved caspase-3 level at 10 uM pre-incubated for 2 hrs before addition of pregnenolone for 24 hrs by Western blot analysis; type: functional, cell-based
How it was run: (§2)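 Apoptotic markers in 22Rv1: 2 h pretreatment with or without 10 μM inhibitor and/or 50 μM enzalutamide, then 24 h 20 nM pregnenolone; Bax/Bcl-2 ratio as percent of control; cleaved caspase-3 also by immunofluorescence with DAPI.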

[5] = molecular target: T1, Aldo-keto reductase family 1 member C3 (Homo sapiens); assay: Inhibition of AKR1C3 in human 22Rv1 cells assessed as potentiation of abiraterone-induced of ROS generation at 10 uM by DCFH-DA dye based flow cytometric analysis; type: cell-based; conditions: CWR22R
How it was run: (§3)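 22Rv1 cells exposed 3 h to 10 μM inhibitor and/or abiraterone, or 50 μM enzalutamide; intracellular ROS by flow cytometry as DCF-positive cells, percent of vehicle control.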

CWR22R [6] = assay: Inhibition of pregnenolone-induced cell cell cycle changes in human 22Rv1 cells assessed as increase in G0/GG1 phase accumulation at 10 uM pre-incubated for 2 hrs before pregnenolone stimulation for 24 hrs by propidium iodide staining based flow cytometry; type: functional
How it was run: (§4)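 Cell cycle in 22Rv1: 2 h pretreatment with or without 10 μM inhibitor, then 24 h with 20 nM pregnenolone; G0/G1, S and G2/M fractions determined by flow cytometry.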

[7] = molecular target: T1, Aldo-keto reductase family 1 member C3 (Homo sapiens); assay: Inhibition of AKR1C3 in human 22Rv1 cells assessed as potentiation of enzalutamide-induced apoptosis by measuring increase in cleaved caspase-3 level at 10 uM pre-incubated for 2 hrs before addition of pregnenolone for 24 hrs by Western blot analysis; type: cell-based; conditions: CWR22R; how it was run: as §2
PC-3 [8] = conditions: Homo sapiens, at 10 µM
[9] = molecular target: T1, Aldo-keto reductase family 1 member C3 (Homo sapiens); assay: Inhibition of AKR1C3 in human 22Rv1 cells assessed as potentiation of abiraterone-induced apoptosis by measuring increase in DNA fragmentation at 10 uM pre-incubated for 2 hrs before addition of pregnenolone for 24 hrs by ethidium bromide staining based DNA agarose gel electrophores method; type: cell-based; conditions: CWR22R
[10] = molecular target: T1, Aldo-keto reductase family 1 member C3 (Homo sapiens); assay: Inhibition of AKR1C3 in human 22Rv1 cells assessed as potentiation of enzalutamide-induced apoptosis by measuring increase in DNA fragmentation at 10 uM pre-incubated for 2 hrs before addition of pregnenolone for 24 hrs by ethidium bromide staining based DNA agarose gel electrophores method; type: cell-based; conditions: CWR22R
[11] = molecular target: T1, Aldo-keto reductase family 1 member C3 (Homo sapiens); assay: Inhibition of AKR1C3 in human 22Rv1 cells assessed as potentiation of enzalutamide-induced of ROS generation at 10 uM by DCFH-DA dye based flow cytometric analysis; type: cell-based; conditions: CWR22R; how it was run: as §3
[12] = molecular target: T1, Aldo-keto reductase family 1 member C3 (Homo sapiens); assay: Inhibition of AKR1C3 in human 22Rv1 cells assessed as potentiation of abiraterone-induced apoptosis by measuring reduction in BCl2 level at 10 uM pre-incubated for 2 hrs before addition of pregnenolone for 24 hrs by Western blot analysis; type: cell-based; conditions: CWR22R
CWR22R [13] = assay: Induction of apoptosis in human 22Rv1 cells assessed as increase in DNA fragmentation at 10 uM pre-incubated for 2 hrs before addition of pregnenolone for 24 hrs by ethidium bromide staining based DNA agarose gel electrophores method; type: functional, cell-based
[14] = molecular target: T1, Aldo-keto reductase family 1 member C3 (Homo sapiens); assay: Inhibition of AKR1C3 in human 22Rv1 cells assessed as potentiation of abiraterone-induced apoptosis by measuring increase in cleaved PARP level at 10 uM pre-incubated for 2 hrs before addition of pregnenolone for 24 hrs by Western blot analysis; type: cell-based; conditions: CWR22R
[15] = molecular target: T1, Aldo-keto reductase family 1 member C3 (Homo sapiens); assay: Inhibition of AKR1C3 in human 22Rv1 cells assessed as as reduction in TMPRSS2 mRNA expression at 10 to 20 uM pre-incubated for 2 hrs before pregnenolone stimulation for 24 hrs by RT-qPCR analysis; type: cell-based; conditions: CWR22R; how it was run: as §1
CWR22R [16] = assay: Effect on AKR1C3 gene expression in human 22Rv1 cells at 10 uM incubated for 24 hrs by semiquantitative RT-PCR analysis; type: functional, cell-based
[17] = molecular target: T1, Aldo-keto reductase family 1 member C3 (Homo sapiens); assay: Inhibition of AKR1C3 in human 22Rv1 cells assessed as potentiation of abiraterone-induced apoptosis by measuring increase in cleaved caspase-3 level at 10 uM pre-incubated for 2 hrs before addition of pregnenolone for 24 hrs by Western blot analysis; type: cell-based; conditions: CWR22R
[18] = molecular target: T1, Aldo-keto reductase family 1 member C3 (Homo sapiens); assay: Inhibition of AKR1C3 in human 22Rv1 cells assessed as as reduction in finasteride-induced metabolism of 4AD into testosterone at 10 to 20 uM pre-incubated for 2 hrs in presence of finasteride before 4AD addition for 24 hrs by EIA; type: cell-based; conditions: CWR22R
How it was run: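 22Rv1 cells pretreated 2 h with or without 2 μM finasteride and/or inhibitor, then cultured 24 h with 100 nM 4AD; testosterone in cell extracts quantified by EIA and expressed as percent of finasteride-free control.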

CWR22R [19] = assay: Inhibition of pregnenolone-induced cell cell cycle changes in human 22Rv1 cells assessed as reduction in S phase accumulation at 10 uM pre-incubated for 2 hrs before pregnenolone stimulation for 24 hrs by propidium iodide staining based flow cytometry; type: functional; how it was run: as §4
[20] = molecular target: T1, Aldo-keto reductase family 1 member C3 (Homo sapiens); assay: Inhibition of AKR1C3 in human 22Rv1 cells assessed as potentiation of enzalutamide-induced apoptosis by measuring reduction in BCl2 level at 10 uM pre-incubated for 2 hrs before addition of pregnenolone for 24 hrs by Western blot analysis; type: cell-based; conditions: CWR22R; how it was run: as §2
[21] = molecular target: T1, Aldo-keto reductase family 1 member C3 (Homo sapiens); assay: Inhibition of AKR1C3 in human 22Rv1 cells assessed as potentiation of enzalutamide-induced apoptosis by measuring increase in cleaved PARP level at 10 uM pre-incubated for 2 hrs before addition of pregnenolone for 24 hrs by Western blot analysis; type: cell-based; conditions: CWR22R; how it was run: as §2
[22] = molecular target: T1, Aldo-keto reductase family 1 member C3 (Homo sapiens); assay: Inhibition of AKR1C3 in human 22Rv1 cells assessed as potentiation of enzalutamide-induced apoptosis by measuring increase in Bax level at 10 uM pre-incubated for 2 hrs before addition of pregnenolone for 24 hrs by Western blot analysis; type: cell-based; conditions: CWR22R; how it was run: as §2

| SMILES | inhibition (PC-3 [1]) | inhibition [2] | inhibition [3] | Activity (CWR22R [4]) | inhibition [5] | inhibition (CWR22R [6]) | inhibition [7] | inhibition (PC-3 [8]) | inhibition [9] | inhibition [10] | inhibition [11] | inhibition [12] | Activity (CWR22R [13]) | inhibition [14] | inhibition [15] | Activity (CWR22R [16]) | inhibition [17] | inhibition [18] | inhibition (CWR22R [19]) | inhibition [20] | also measured |
| --- | --- | --- | --- | --- | --- | --- | --- | --- | --- | --- | --- | --- | --- | --- | --- | --- | --- | --- | --- | --- | --- |
| Cc1ccc(NC(=O)c2cc3cccc(O)c3oc2=N)cc1 | Active | Active | Active | Active | Active | Active | Active | Active | Active | Active | Active | Active | Active | Active | Active | inactive | Active | Active | Active | Active | inhibition [21]: Active; inhibition [22]: Active |
| N=c1oc2c(O)cccc2cc1C(=O)Nc1ccc(F)cc1 | Active | Active | Active | Active | Active | Active | Active | Active | Active | Active | Active | Active | Active | Active | Active | inactive | Active | Active | Active | Active | inhibition [21]: Active; inhibition [22]: Active |
